According to ChEMBL document CHEMBL1800025 (J Med Chem, 2011):
pIC50: −log10 of the molar value. Active and inactive are the calls of the source. The calls are words filed in the database; no cut-off is given here.

Assays:
[1] = target: T1, Serine/threonine-protein kinase pim-1 (Homo sapiens, UniProt P11309); experiment: Inhibition of human recombinant Pim1
Outline: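 Kinase assayed in buffer C (25 mM Mops pH 7.2, 60 mM beta-glycerophosphate, 30 mM p-nitrophenylphosphate, 15 mM MgCl2, 5 mM EGTA, 1 mM DTT, 0.1 mM vanadate) with 1 mg/mL histone H1. DMSO controls.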
Target sequence in this assay (P11309 whole entry): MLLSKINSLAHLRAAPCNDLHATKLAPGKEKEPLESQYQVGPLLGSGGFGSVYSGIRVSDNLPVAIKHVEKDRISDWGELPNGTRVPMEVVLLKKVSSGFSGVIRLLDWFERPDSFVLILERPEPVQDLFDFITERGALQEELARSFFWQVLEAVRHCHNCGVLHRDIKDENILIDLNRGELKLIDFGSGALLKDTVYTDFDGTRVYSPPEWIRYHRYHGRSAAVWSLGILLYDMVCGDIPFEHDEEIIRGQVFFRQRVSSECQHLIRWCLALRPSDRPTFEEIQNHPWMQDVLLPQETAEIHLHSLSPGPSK

[2] = target: Dual specificity tyrosine-phosphorylation-regulated kinase 1A (Rattus norvegicus) (UniProt Q63470); experiment: Inhibition of rat recombinant GST-tagged DYRK1A using KKISGRLSPIMTEQ as substrate and [gamma32]-ATP at 10 uM after 30 mins by scintillation counting
Outline: (§1)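 GST fusion kinases expressed in E. coli and purified on glutathione-agarose; DYRK1A is rat, DYRK2 is human. Assay buffer A (25 mM Tris-HCl pH 7.5, 10 mM MgCl2, 1 mM EGTA, 1 mM DTT, 50 μg/mL heparin) plus 0.15 mg/mL BSA. Woodtide 1.5 μg/assay with 15 μM [γ-33P]ATP, 30 min at 30 C. Product captured on P81 paper, washed in 1% phosphoric acid, scintillation counted. Activity expressed as percent of uninhibited control.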

[3] = target: T2, Dual specificity tyrosine-phosphorylation-regulated kinase 2 (Homo sapiens) (UniProt Q92630); experiment: Inhibition of human recombinant GST-tagged DYRK2 using […] as substrate and [gamma32]-ATP at 10 uM after 30 mins by scintillation counting; outline: as §1
T2 sequence (whole entry): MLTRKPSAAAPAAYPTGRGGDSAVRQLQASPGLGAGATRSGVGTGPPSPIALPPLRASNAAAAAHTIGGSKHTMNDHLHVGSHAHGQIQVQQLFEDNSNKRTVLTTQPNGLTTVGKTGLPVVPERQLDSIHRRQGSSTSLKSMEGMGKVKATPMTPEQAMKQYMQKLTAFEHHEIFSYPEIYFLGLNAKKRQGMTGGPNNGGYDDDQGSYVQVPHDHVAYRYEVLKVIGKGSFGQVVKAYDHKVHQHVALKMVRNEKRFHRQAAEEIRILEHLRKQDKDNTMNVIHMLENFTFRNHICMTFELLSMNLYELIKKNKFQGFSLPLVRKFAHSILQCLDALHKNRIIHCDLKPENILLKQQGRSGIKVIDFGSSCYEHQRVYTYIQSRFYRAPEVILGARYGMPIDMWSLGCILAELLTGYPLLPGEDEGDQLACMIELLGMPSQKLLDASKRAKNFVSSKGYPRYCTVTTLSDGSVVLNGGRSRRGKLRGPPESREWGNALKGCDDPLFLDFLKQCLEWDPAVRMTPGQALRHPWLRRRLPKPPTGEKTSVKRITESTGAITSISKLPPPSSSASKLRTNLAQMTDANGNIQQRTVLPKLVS

[4] = target: Dual specificity protein kinase CLK1 (Mus musculus) (UniProt P22518); experiment: Inhibition of mouse recombinant GST-tagged CLK1 using GRSRSRSRSRSR as substrate at 10 uM
Chain of Dual specificity protein kinase CLK1 (Mus musculus) (P22518 whole entry, looked up, the tested form may be a part): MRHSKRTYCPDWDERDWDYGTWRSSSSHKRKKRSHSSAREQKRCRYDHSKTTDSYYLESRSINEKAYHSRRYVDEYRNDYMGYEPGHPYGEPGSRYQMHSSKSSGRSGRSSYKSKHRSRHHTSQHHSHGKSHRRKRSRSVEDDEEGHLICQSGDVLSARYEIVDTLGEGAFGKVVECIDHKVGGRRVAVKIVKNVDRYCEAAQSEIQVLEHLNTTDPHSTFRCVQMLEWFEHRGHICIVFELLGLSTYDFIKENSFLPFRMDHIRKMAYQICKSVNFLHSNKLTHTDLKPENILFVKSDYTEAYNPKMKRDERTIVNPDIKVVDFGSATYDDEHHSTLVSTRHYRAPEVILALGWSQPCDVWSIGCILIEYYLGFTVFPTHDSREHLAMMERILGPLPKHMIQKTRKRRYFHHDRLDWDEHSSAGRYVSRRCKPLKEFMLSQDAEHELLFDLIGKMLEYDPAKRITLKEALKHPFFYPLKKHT
Outline: (§2)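 Mouse GST-fusion CLK1 or CLK3 expressed in E. coli. Assay buffer A (Tris-HCl pH 7.5, MgCl2, EGTA, DTT, heparin) plus 0.15 mg/mL BSA. RS peptide 1 μg/assay, 15 μM ATP final, 30 C. Blank subtracted; activity expressed as percent of activity without inhibitor. DMSO controls. Concentration range up to 10 μM.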

[5] = target: Dual specificity protein kinase CLK3 (Mus musculus) (UniProt O35492); experiment: Inhibition of mouse recombinant GST-tagged CLK3 using GRSRSRSRSRSR as substrate at 10 uM; outline: as §2
Chain of Dual specificity protein kinase CLK3 (Mus musculus) (O35492 whole entry): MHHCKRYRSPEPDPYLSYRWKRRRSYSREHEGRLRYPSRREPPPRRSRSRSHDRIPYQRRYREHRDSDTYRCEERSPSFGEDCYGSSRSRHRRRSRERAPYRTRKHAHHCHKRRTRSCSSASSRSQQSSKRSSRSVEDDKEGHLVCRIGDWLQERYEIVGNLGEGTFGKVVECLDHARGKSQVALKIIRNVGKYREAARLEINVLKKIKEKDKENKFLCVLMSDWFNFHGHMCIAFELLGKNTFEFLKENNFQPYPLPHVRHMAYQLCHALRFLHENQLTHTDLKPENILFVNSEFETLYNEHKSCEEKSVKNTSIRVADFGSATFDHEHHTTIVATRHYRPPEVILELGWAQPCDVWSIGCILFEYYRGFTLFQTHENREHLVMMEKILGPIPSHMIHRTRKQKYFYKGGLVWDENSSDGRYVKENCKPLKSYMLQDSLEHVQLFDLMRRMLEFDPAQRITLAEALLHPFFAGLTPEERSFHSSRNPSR

[6] = target: Cyclin-dependent kinase 5/CDK5 activator 1 (Homo sapiens) (UniProt Q00535+Q15078); experiment: Inhibition of human recombinant CDK5/p25 at 10 uM; type: protein-complex assay
Chain of Cyclin-dependent kinase 5/CDK5 activator 1 (Homo sapiens) (Q00535 whole entry): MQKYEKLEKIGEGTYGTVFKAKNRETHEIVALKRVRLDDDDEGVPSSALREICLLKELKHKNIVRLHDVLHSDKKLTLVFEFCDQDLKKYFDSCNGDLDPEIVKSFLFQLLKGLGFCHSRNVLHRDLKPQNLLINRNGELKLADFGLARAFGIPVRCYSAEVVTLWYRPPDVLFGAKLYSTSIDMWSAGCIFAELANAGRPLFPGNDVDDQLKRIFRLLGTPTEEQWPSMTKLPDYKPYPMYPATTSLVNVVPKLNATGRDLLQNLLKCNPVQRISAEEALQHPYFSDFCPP
Chain of Cyclin-dependent kinase 5/CDK5 activator 1 (Homo sapiens) (Q15078 99-307 partner limits assumed): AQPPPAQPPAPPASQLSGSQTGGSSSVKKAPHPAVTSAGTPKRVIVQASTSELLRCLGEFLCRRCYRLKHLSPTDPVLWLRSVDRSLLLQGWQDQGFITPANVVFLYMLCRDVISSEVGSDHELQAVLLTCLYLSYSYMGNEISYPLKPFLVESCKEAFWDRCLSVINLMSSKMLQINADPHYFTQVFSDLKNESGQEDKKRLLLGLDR
Outline: (§3)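 Kinase assayed in buffer C (25 mM Mops pH 7.2, 60 mM beta-glycerophosphate, 30 mM p-nitrophenylphosphate, 15 mM MgCl2, 5 mM EGTA, 1 mM DTT, 0.1 mM vanadate) with 1 mg/mL histone H1. 15 μM ATP final, 30 C. Activity is percent of activity without inhibitor, after blank subtraction. DMSO controls.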

Sus scrofa = species on record: Sus scrofa; experiment: Inhibition of pig brain CK1 delta/epsilon using RRKHAAIGpSAYSITA as substrate at 10 uM
Outline: (§4)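 Native CK1δ/ε from porcine brain, assayed in 3-fold diluted buffer C with 25 μM CKS peptide substrate. 15 μM ATP final, 30 C. Activity is percent of uninhibited control after blank subtraction, with DMSO controls. Inhibitor tested over a range of concentrations up to 10 μM.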

[7] = system: Cyclin-dependent kinase 5/p25 (Homo sapiens); experiment: Inhibition of human recombinant CDK5/p25 at 10 uM
[8] = target: Dual specificity tyrosine-phosphorylation-regulated kinase 1A (Rattus norvegicus, UniProt Q63470); experiment: Inhibition of rat recombinant GST-tagged DYRK1A using KKISGRLSPIMTEQ as substrate and [gamma32]-ATP after 30 mins by scintillation counting
Outline: as §1, with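 “BSA.” for “BSA. Woodtide 1.5 μg/assay with 15 μM [γ-33P]ATP, 30 min at 30 C.”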

[9] = target: Dual specificity protein kinase CLK1 (Mus musculus, UniProt P22518); experiment: Inhibition of mouse recombinant GST-tagged CLK1 using GRSRSRSRSRSR as substrate; outline: as §2
Chain of Dual specificity protein kinase CLK1 (P22518 whole entry): as the sequence (P22518 whole entry, looked up, the tested form may be a part) above

[10] = target: Dual specificity protein kinase CLK3 (Mus musculus, UniProt O35492); experiment: Inhibition of mouse recombinant GST-tagged CLK3 using GRSRSRSRSRSR as substrate; outline: as §2
Chain of Dual specificity protein kinase CLK3 (O35492 whole entry): as the sequence (O35492 whole entry) above

[11] = Inhibition of pig brain CK1 delta/epsilon using RRKHAAIGpSAYSITA as substrate; set-up: species or system Sus scrofa; outline: as §4
[12] = target: T3, Dual specificity tyrosine-phosphorylation-regulated kinase 2 (Homo sapiens, UniProt Q92630); experiment: Inhibition of human recombinant GST-tagged DYRK2 using KKISGRLSPIMTEQ as substrate and [gamma32]-ATP after 30 mins by scintillation counting
T3 sequence (Q92630 whole entry): T2 sequence (whole entry)
Outline: as §1, with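 “BSA.” for “BSA. Woodtide 1.5 μg/assay with 15 μM [γ-33P]ATP, 30 min at 30 C.”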

[13] = target: Dual specificity protein kinase CLK1 (Homo sapiens) (UniProt P49759); experiment: Inhibition of CLK1 transfected in human HeLa cells assessed as increase in exon inclusion ratio after 24 hrs by RT-PCR analysis; type: cell-based
Chain of Dual specificity protein kinase CLK1 (Homo sapiens) (P49759 whole entry, looked up, canonical isoform): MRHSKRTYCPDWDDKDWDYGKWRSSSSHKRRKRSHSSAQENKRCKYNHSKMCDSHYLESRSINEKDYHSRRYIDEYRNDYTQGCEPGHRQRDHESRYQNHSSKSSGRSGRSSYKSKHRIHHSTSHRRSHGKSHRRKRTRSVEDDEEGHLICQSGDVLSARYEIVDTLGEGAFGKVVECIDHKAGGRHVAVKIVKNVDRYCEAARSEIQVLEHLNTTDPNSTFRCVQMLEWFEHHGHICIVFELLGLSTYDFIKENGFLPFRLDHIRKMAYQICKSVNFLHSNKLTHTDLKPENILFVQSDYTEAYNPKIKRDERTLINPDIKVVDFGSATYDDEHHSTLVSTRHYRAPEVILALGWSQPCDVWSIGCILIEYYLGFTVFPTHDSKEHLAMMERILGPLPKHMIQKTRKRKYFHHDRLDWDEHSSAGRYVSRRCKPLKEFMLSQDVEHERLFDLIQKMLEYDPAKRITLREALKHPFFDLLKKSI
Outline: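 HeLa cells were transfected with […], with kinase-dead CLK1/K190R as comparator. Inhibitors at varying doses were added 3 h post-transfection, with 0.5% DMSO final in all cultures. Cells were harvested 24 h post-transfection, total RNA was extracted, and E1A splicing products were analysed by RT-PCR. Isoform molar ratios were measured by Bioanalyzer to give the exon inclusion ratio. Three independent samples were used.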

[14] = target: Glycogen synthase kinase-3 (Sus scrofa, UniProt B2LUN4+I6LNT8); experiment: Inhibition of pig brain GSK-3alpha/beta using YRRAAVPPSPSLSRHSSPHQSpEDEEE as substrate
Outline: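 Compounds were tested at various concentrations, the highest being 10 μM, with DMSO dilution controls. Blanks were subtracted and activity was expressed as percent of the uninhibited maximum.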

[15] = target: T1, Serine/threonine-protein kinase pim-1; experiment: Inhibition of human recombinant Pim1 at 10 uM; outline: as §3
Target sequence in this assay (P11309 whole entry, looked up): as the sequence (P11309 whole entry) above

[16] = target: Glycogen synthase kinase-3 alpha/beta (Sus scrofa); experiment: Inhibition of pig brain GSK-3alpha/beta

**Q.** With `CCCNC1=N/C(=C\c2ccccc2)C(=O)N1C` as the compound, how does the pIC50 [1] read?
**A.** < 5.00

**Q.** And the inhibition [2]?
**A.** inactive

**Q.** And the inhibition [3]?
**A.** inactive

**Q.** What about the inhibition [4] of the same compound?
**A.** inactive

**Q.** What about the inhibition [5] of the same compound?
**A.** inactive

**Q.** And the inhibition [6]?
**A.** inactive

**Q.** And the inhibition (Sus scrofa)?
**A.** inactive

**Q.** And the inhibition [7]?
**A.** inactive

**Q.** With `CN1C(=O)/C(=C/c2ccc3c(c2)OCO3)N=C1Nc1ccc2c(c1)OCCO2` as the compound, how does the pIC50 [8] read?
**A.** 6.66

**Q.** And the pIC50 [9]?
**A.** 6.66

**Q.** And the pIC50 [10]?
**A.** 5.44

**Q.** And the pIC50 [11]?
**A.** < 5.00

**Q.** What about the pIC50 [1] of the same compound?
**A.** 5.66

**Q.** What does the source list for `CCCNC1=N/C(=C\c2ccccc2O)C(=O)N1C`?
**A.** pIC50 [12]: < 5.00; pIC50 [9]: < 5.00; pIC50 [10]: < 5.00; pIC50 [1]: < 5.00; inhibition [6]: inactive; inhibition (Sus scrofa): inactive; inhibition [7]: inactive

**Q.** For `CCN1/C(=C/C(C)=O)Sc2ccc(OC)cc21`, which “increase in exon inclusion ratio” value [13] is on record?
**A.** Dose-dependent effect

**Q.** Which “increase in exon inclusion ratio” value [13] does the source give for `CC[C@H](CO)Nc1nc(NCc2ccccc2)c2ncn(C(C)C)c2n1` here?
**A.** inactive

**Q.** With `CCCNC1=N/C(=C\c2ccc3c(c2)OCO3)C(=O)N1c1ccccc1` as the compound, how does the pIC50 [8] read?
**A.** < 5.00

**Q.** And the pIC50 [12]?
**A.** < 5.00

**Q.** And the pIC50 [9]?
**A.** < 5.00

**Q.** And the pIC50 [10]?
**A.** < 5.00

**Q.** And the pIC50 [1]?
**A.** < 5.00

**Q.** What about the inhibition [6] of the same compound?
**A.** inactive

**Q.** What about the inhibition (Sus scrofa) of the same compound?
**A.** inactive

**Q.** Which results are given for `CN1C(=O)/C(=C/c2ccc3c(c2)OCO3)N=C1NCC1CC1`?
**A.** pIC50 [8]: 6.70; pIC50 [12]: 6.47; pIC50 [9]: 6.89; pIC50 [10]: 6.29; pIC50 [11]: < 5.00; pIC50 [1]: 5.68

**Q.** Which “increase in exon inclusion ratio” value [13] does the source give for `COc1ccc2c(c1)[nH]c1c(C)nccc12` here?
**A.** Dose-dependent effect

**Q.** With `CCCNC1=N/C(=C\c2ccc3c(c2)OCO3)C(=O)N1CCC` as the compound, how does the pIC50 [8] read?
**A.** < 5.00

**Q.** And the pIC50 [12]?
**A.** 5.68

**Q.** And the pIC50 [1]?
**A.** < 5.00

**Q.** What about the inhibition [4] of the same compound?
**A.** inactive

**Q.** And the inhibition [5]?
**A.** inactive

**Q.** What about the inhibition [6] of the same compound?
**A.** inactive

**Q.** And the inhibition (Sus scrofa)?
**A.** inactive

**Q.** With `CN1C(=O)/C(=C/c2ccc3c(c2)OCO3)N=C1N` [LEUCETTAMINE B] as the compound, how does the pIC50 [8] read?
**A.** 5.55

**Q.** What about the pIC50 [12] of the same compound?
**A.** 5.82

**Q.** And the pIC50 [9]?
**A.** 6.40

**Q.** What about the pIC50 [10] of the same compound?
**A.** 5.19

**Q.** What about the IC50 [14] of the same compound?
**A.** > 10 µM

**Q.** And the pIC50 [11]?
**A.** < 5.00

**Q.** And the pIC50 [1]?
**A.** < 5.00

**Q.** What does the source list for `CCCNC1=N/C(=C\c2ccc(Br)cc2)C(=O)N1C`?
**A.** pIC50 [10]: 5.06; inhibition [3]: inactive; inhibition [4]: inactive; inhibition [6]: inactive; inhibition (Sus scrofa): inactive; inhibition [15]: inactive

**Q.** With `CCCNC1=N/C(=C\c2ccc3c(c2)OC(F)(F)O3)C(=O)N1C` as the compound, how does the pIC50 [1] read?
**A.** < 5.00

**Q.** And the inhibition [2]?
**A.** inactive

**Q.** And the inhibition [3]?
**A.** inactive

**Q.** What about the inhibition [4] of the same compound?
**A.** inactive

**Q.** What about the inhibition [5] of the same compound?
**A.** inactive

**Q.** What about the inhibition [6] of the same compound?
**A.** inactive

**Q.** And the inhibition (Sus scrofa)?
**A.** inactive

**Q.** And the inhibition [7]?
**A.** inactive

**Q.** With `CC(C)CCNC1=N/C(=C\c2ccc3c(c2)OCO3)C(=O)N1C` as the compound, how does the pIC50 [8] read?
**A.** 6.34

**Q.** And the pIC50 [12]?
**A.** 6.25

**Q.** What about the pIC50 [9] of the same compound?
**A.** 6.80

**Q.** What about the pIC50 [10] of the same compound?
**A.** 6.02

**Q.** And the pIC50 [1]?
**A.** 5.68

**Q.** And the inhibition (Sus scrofa)?
**A.** inactive

**Q.** And the pIC50 [16]?
**A.** 5.70

**Q.** And the inhibition [7]?
**A.** inactive

**Q.** With `CCCNC1=N/C(=C\c2cc(OC)c(OC)c(OC)c2)C(=O)N1C` as the compound, how does the pIC50 [12] read?
**A.** < 5.00

**Q.** And the pIC50 [9]?
**A.** < 5.00

**Q.** What about the pIC50 [1] of the same compound?
**A.** < 5.00

**Q.** And the inhibition [2]?
**A.** inactive

**Q.** What about the inhibition [5] of the same compound?
**A.** inactive

**Q.** What about the inhibition [6] of the same compound?
**A.** inactive

**Q.** What about the inhibition (Sus scrofa) of the same compound?
**A.** inactive

**Q.** What about the inhibition [7] of the same compound?
**A.** inactive
